Results on 20 compounds are retold here after ChEMBL document CHEMBL1132940, “Pharmacophore/receptor models for GABA(A)/BzR subtypes (alpha1beta3gamma2, alpha5beta3gamma2, and alpha6beta3gamma2) via a comprehensive ligand-mapping approach” (J Med Chem, 2000).

Broadly, the Ki is a dissociation constant, usually derived from enzyme kinetics or from competition with a known ligand.

Assay [1] has as its target T1, GABA-A receptor; alpha-1/beta-3/gamma-2 (Homo sapiens, UniProt P14867+P18507+P28472).
T1 sequence (P14867 whole entry): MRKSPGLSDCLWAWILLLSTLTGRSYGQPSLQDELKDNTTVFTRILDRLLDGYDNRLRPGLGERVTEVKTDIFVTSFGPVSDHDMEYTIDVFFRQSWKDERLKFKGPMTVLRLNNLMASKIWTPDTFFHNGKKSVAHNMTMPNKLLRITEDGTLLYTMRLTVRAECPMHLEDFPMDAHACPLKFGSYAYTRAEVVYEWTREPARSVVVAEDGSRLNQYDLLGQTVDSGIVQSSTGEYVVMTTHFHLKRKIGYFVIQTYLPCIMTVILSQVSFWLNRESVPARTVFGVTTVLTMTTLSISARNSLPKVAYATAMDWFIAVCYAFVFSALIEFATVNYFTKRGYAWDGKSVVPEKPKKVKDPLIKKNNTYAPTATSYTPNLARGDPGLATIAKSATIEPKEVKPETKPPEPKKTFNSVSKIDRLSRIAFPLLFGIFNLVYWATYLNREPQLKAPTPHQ
T1 sequence (P18507 whole entry): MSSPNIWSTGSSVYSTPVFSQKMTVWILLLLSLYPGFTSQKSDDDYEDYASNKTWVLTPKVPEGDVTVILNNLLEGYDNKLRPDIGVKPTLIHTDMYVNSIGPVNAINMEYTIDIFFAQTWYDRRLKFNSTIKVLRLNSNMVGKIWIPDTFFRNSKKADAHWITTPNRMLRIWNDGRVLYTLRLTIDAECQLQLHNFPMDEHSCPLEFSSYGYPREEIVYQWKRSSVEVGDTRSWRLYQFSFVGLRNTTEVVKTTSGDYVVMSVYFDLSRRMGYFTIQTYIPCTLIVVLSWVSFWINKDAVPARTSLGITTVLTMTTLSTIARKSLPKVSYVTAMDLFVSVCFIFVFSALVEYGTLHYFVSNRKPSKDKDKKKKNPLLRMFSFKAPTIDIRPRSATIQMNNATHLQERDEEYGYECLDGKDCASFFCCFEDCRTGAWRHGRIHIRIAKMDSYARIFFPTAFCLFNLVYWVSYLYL
T1 sequence (P28472 whole entry): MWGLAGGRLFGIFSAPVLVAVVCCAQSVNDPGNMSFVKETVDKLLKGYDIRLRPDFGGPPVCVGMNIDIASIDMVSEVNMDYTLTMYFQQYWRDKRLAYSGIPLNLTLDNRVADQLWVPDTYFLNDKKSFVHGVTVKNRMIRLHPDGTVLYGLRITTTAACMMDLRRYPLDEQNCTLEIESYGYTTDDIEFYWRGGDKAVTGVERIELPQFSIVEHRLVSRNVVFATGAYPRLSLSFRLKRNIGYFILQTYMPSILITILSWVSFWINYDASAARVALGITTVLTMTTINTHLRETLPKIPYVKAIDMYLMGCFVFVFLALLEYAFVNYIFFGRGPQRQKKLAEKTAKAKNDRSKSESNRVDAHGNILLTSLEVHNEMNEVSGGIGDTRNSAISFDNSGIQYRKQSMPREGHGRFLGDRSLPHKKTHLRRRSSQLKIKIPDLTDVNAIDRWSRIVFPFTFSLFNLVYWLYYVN
Description: Binding affinity for human recombinant gamma-aminobutyric-acid (GABA) A receptor alpha-1-beta-3-gamma-2. The assay is classed as protein-complex assay.

The target of assay [2] is T2, GABA-A receptor; alpha-2/beta-3/gamma-2 (Homo sapiens, UniProt P18507+P28472+P47869).
T2 sequence (P18507 whole entry): T1 sequence (P18507 whole entry)
T2 sequence (P28472 whole entry): T1 sequence (P28472 whole entry)
T2 sequence (P47869 whole entry): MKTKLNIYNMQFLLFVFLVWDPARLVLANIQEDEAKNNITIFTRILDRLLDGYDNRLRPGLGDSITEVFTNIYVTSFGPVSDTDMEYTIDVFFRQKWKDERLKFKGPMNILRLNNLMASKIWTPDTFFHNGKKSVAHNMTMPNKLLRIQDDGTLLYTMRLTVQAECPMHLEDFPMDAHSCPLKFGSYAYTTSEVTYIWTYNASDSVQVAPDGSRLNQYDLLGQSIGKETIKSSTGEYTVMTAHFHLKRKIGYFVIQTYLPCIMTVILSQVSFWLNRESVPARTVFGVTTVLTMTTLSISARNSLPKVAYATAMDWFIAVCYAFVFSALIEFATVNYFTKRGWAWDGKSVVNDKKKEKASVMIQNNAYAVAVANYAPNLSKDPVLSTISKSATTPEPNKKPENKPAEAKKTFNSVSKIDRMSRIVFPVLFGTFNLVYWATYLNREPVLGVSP
Description: Binding affinity to human recombinant gamma-aminobutyric-acid (GABA) A receptor alpha-2-beta-3-gamma-2. The assay is classed as protein-complex assay.

In assay [3] the target is T3, GABA-A receptor; alpha-5/beta-3/gamma-2 (Homo sapiens, UniProt P18507+P28472+P31644).
T3 sequence (P18507 whole entry): T1 sequence (P18507 whole entry)
T3 sequence (P28472 whole entry): T1 sequence (P28472 whole entry)
T3 sequence (P31644 whole entry): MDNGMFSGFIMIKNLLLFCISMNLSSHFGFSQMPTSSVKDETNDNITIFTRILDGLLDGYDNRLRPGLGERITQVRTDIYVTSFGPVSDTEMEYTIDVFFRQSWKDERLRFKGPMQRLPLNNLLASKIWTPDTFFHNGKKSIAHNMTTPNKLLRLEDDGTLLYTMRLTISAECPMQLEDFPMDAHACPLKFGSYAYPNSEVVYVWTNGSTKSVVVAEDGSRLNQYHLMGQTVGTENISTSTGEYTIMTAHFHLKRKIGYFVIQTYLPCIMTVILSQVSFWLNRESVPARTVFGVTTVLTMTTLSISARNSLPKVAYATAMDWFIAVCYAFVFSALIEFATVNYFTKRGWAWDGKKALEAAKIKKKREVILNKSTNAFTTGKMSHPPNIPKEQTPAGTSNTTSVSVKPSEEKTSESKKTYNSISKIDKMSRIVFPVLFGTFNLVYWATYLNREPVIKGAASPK
Description: Binding affinity for human recombinant gamma-aminobutyric-acid (GABA) A receptor alpha-5-beta-3-gamma-2. It counts as protein-complex assay.

The target of assay [4] is T4, GABA-A receptor; alpha-3/beta-3/gamma-2 (Homo sapiens, UniProt P18507+P28472+P34903).
T4 sequence (P18507 whole entry): T1 sequence (P18507 whole entry)
T4 sequence (P28472 whole entry): T1 sequence (P28472 whole entry)
T4 sequence (P34903 whole entry): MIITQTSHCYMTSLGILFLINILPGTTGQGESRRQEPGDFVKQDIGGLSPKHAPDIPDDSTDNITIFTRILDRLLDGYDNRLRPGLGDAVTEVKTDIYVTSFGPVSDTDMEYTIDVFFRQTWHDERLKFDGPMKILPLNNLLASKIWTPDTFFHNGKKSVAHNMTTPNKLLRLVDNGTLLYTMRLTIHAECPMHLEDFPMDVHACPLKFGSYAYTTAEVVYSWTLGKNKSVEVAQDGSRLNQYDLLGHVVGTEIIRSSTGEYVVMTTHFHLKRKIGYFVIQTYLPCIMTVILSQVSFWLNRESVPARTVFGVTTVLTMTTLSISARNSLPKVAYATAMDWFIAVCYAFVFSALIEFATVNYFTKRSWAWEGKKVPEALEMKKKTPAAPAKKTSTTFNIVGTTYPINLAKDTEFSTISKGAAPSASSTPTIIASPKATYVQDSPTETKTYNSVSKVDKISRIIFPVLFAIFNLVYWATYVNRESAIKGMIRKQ
Description: Binding affinity for human recombinant gamma-aminobutyric-acid (GABA) A receptor alpha-3-beta-3-gamma-2. The assay is classed as protein-complex assay.

In assay [5] the target is GABA-A receptor; alpha-6/beta-3/gamma-2 (Homo sapiens, UniProt P18507+P28472+Q16445). Briefly: Binding affinity for human recombinant gamma-aminobutyric-acid (GABA) A receptor alpha-6-beta-3-gamma-2. It counts as protein-complex assay. The gist of the method: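 Ltk⁻ cells expressing human α6β3γ2 were harvested by scraping into PBS, centrifuged at 3000g and resuspended in 10 mM KH₂PO₄/100 mM KCl (pH 7.4). Incubation was 1 h at 4 °C with filter harvest and scintillation counting.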
Chain of GABA-A receptor; alpha-6/beta-3/gamma-2 (Q16445 whole entry, one chain of several): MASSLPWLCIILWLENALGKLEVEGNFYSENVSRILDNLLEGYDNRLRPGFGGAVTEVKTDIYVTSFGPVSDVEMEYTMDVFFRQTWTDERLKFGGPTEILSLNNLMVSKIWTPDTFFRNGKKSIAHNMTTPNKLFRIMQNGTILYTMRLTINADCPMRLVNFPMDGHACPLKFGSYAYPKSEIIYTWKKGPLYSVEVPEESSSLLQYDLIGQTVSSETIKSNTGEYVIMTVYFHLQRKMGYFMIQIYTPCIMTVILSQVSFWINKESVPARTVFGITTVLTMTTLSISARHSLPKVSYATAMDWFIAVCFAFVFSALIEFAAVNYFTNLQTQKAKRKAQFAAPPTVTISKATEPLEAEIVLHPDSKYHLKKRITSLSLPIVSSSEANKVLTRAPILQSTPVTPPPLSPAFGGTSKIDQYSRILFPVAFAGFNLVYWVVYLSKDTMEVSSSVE

Assay [6] can be described thus: Selectivity ratio of alpha1 beta-3 gamma2 GABA A / BzR and alpha5 beta-3 gamma2 GABA A / BzR.

In the case of `CN1C(=O)CN=C(c2ccccc2)c2cc(Br)ccc21`, the Ki in assay [1] is 9.4 nM; in assay [2], 9.3 nM; in assay [3], 7.7 nM; in assay [4] it was 31 nM; in assay [5], greater than 3000 nM. For the same compound, in assay [6], the Ratio worked out at 1.22.
Take `CN1C(=O)CN=C(c2ccccc2)c2ccccc21`: the Ki is 81 nM in assay [1]; 138 nM in assay [2]; 96 nM in assay [3]; 318 nM in assay [4]; greater than 3000 nM in assay [5]. The Ratio in assay [6] is 0.84.
Consider `CCOC(=O)c1[nH]cc2nc3ccc(O)cc3c-2c1COC`, for which the Ki was 2 nM in assay [1]; 5.4 nM in assay [2]; 18.5 nM in assay [3]; 10.8 nM in assay [4]; 3000 nM in assay [5].
The corresponding values for `COc1ccc2c(c1)[nH]c1c2ncc2[nH]c3ccccc3c21` are 3.4 nM, 11.7 nM, 225 nM, 11 nM and greater than 10000 nM.
For `CC(C)c1nc(-c2ncn3c2CN(C)C(=O)c2c(Cl)cccc2-3)no1` the same measures were 0.4 nM, 2.08 nM, 1.54 nM, 1.16 nM and 227 nM.
Regarding `Clc1ccc2c(c1)[nH]c1c2ncc2[nH]c3ccccc3c21`, the Ki in assay [1] is 3.9 nM; in assay [2], 12.2 nM; in assay [3] it was 210 nM; in assay [4], 24.4 nM; in assay [5], greater than 10000 nM.
The corresponding values for `COc1ccc2ncc3c(=O)n(-c4ccccc4)[nH]c3c2c1` are 0.11 nM, 0.1 nM, 0.2 nM, 0.09 nM and greater than 10 nM.
On to `c1cnc2c3[nH]cc4[nH]c5ccccc5c4c-3nc2c1`, for which the Ki in assay [1] was 28 nM; in assay [2], 118 nM; in assay [3], 1000 nM; in assay [4], 156 nM; in assay [5] it was greater than 10000 nM.
On to `c1ccc2c(c1)[nH]c1c2ncc2[nH]c3ccccc3c21`, for which the Ki is 1.1 nM in assay [1]; 1.2 nM in assay [2]; 40.3 nM in assay [3]; 1.1 nM in assay [4]; greater than 1000 nM in assay [5].
Take `CCCOc1ccc2c(c1)c1c(COC)c(C(=O)OCC)ncc1n2C`: the inhibition constant (Ki) in assay [1] was 25.6 nM; in assay [2], 105 nM; in assay [3], 161 nM; in assay [4], 164 nM; in assay [5] it was greater than 10000 nM.
On to `CC(C)(C)OC(=O)c1ncn2c1[C@@H]1CCCN1C(=O)c1c(Br)cccc1-2` [BRETAZENIL], for which the Ki in assay [1] was determined as 0.35 nM; in assay [2], 0.64 nM; in assay [3] it was 0.5 nM; in assay [4], 0.2 nM; in assay [5] it was 12.7 nM.
As to `S=C=Nc1cc2c3ccccc3nc-2c[nH]1`, the Ki in assay [1] is 67.2 nM; in assay [2], 120 nM; in assay [3] it was greater than 3000 nM; in assay [4], 141 nM; in assay [5], greater than 10000 nM.
The corresponding values for `COc1ccc2c(c1)ncc1c(=O)n(-c3ccccc3)[nH]c12` are 1.34 nM, 1.31 nM, 0.84 nM, 1.26 nM and 2.03 nM.
Regarding `COCc1c(SC#N)[nH]cc2nc3ccc(OCc4ccccc4)cc3c1-2`, the Ki is 25 nM in assay [1]; 82.6 nM in assay [2]; 159 nM in assay [3]; 58.8 nM in assay [4]; greater than 10000 nM in assay [5].
Take `O=c1c2c[nH]c3ccc(Br)cc3c-2nn1-c1ccccc1`: the Ki in assay [1] was determined as 0.06 nM; in assay [2], 0.08 nM; in assay [3], 0.12 nM; in assay [4] it was 0.05 nM; in assay [5], 4 nM.
As for `Clc1cccn2c1nc1c3c4ccccc4nc-3c[nH]c12`, the Ki in assay [1] is greater than 3000 nM; in assay [2], greater than 3000 nM; in assay [3], greater than 10000 nM; in assay [4], greater than 3000 nM; in assay [5], greater than 10000 nM.
As to `O=c1c2cnc3ccccc3c2[nH]n1-c1ccc(Br)cc1`, the Ki in assay [1] came to 0.18 nM; in assay [2], 0.21 nM; in assay [3], 1.3 nM; in assay [4] it was 0.25 nM; in assay [5] it was 40 nM.
The corresponding values for `COC(=O)c1cc2c3cc(NC4CCCCC4)ccc3nc-2c[nH]1` are 2.39 nM, 17.4 nM, 316 nM, 14.4 nM and greater than 10000 nM.
Consider `COC(=O)c1cc2c3cc(NCc4ccc5ccccc5c4)ccc3nc-2c[nH]1`, for which the Ki was 30.7 nM in assay [1]; 205 nM in assay [2]; 814 nM in assay [3]; 271 nM in assay [4]; greater than 10000 nM in assay [5].
The corresponding values for `c1ccc2c(c1)[nH]c1cnc3c(nc4ccccn43)c12` are 105 nM, 228 nM, greater than 3000 nM, 284 nM and greater than 10000 nM.
